{
  "source": "paper PMC4516694",
  "about": "(Bioorganic & medicinal chemistry, 2015)",
  "key": {"[1]": {"target": "T1, transfected human CRF1 receptors in HEK293T cells (Homo sapiens, UniProt P34998)", "T1 sequence (P34998 24-415)": "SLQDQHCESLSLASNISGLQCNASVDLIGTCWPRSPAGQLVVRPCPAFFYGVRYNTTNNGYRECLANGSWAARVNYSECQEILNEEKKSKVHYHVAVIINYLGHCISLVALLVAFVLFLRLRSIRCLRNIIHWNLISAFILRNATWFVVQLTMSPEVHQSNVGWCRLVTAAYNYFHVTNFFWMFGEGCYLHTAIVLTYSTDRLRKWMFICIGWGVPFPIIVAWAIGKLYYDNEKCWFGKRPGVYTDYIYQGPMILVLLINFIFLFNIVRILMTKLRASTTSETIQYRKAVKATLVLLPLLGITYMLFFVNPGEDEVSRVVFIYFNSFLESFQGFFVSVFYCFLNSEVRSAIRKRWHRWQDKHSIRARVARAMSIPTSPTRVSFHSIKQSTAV", "test": "In vitro competition binding assay at 23 °C vs. [125I]-Tyr0-sauvagine", "settings": "for Ki: Ki (nM) ± SEM, vs. [125I]-Tyr0-sauvagine, HEK293T cell membranes", "summary_of_the_method": "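Human CRF1 plasmid transiently lipofected into HEK293T (DMEM, 10% FBS, grown to 75% confluency); cells harvested 48 h post-transfection; membranes homogenized in pH 7.2 HEPES/MgCl2/EGTA/BSA/aprotinin buffer. ~80 pM [125I]sauvagine plus test compound (10−13–10−5 M final), 2 h, 23 °C; filtered over polyethyleneamine-soaked filters and cold-washed. Triplicates; Ki by one-site competition fit (Kd 0.5 nM); ratios from Ki values.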"}, "CRF1 receptor [2]": {"target": "CRF1 receptor", "settings": "read-out: Ki, previously reported value; cited from earlier work"}, "CRF1 receptor [3]": {"test_system": "CRF1 receptor", "test": "Non-human primate microPET imaging", "type": "in vivo, male cynomolgus monkey", "settings": "anesthetized cynomolgus monkey", "summary_of_the_method": "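Male cynomolgus monkey on a Siemens MicroPET Focus 220. A Co-57 point-source transmission scan was used for attenuation correction. F-18 radiotracer given by saphenous vein injection, then dynamic imaging for 120 min.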"}, "Rat microPET imaging": {"test": "Rat microPET imaging", "type": "in vivo, male Sprague-Dawley rat", "settings": "anesthetized rat", "summary_of_the_method": "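One male Sprague-Dawley rat on an Inveon microPET/CT: isoflurane induction at 3–4%, maintained at 1–1.5% by nose cone. Prone, warmed with circulating air; Co-57 transmission scan for attenuation correction. F-18 radiotracer given by tail vein injection, then dynamic imaging for 60 min.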"}},
  "data": [
    {"smiles": "CCCN(CCC)c1cc(C)nc2c(-c3ccc(Cl)cc3Cl)c(C)nn12", "note": "[Compound 21, 3-(2,4-dichlorophenyl)-2,5-dimethyl-N,N-dipropylpyrazolo[1,5-a]pyrimidin-7-amine]", "values": [
      {"measurement": "Ki", "setting": "[1]; 23 °C", "value": "0.47 ± 0.08", "unit": "nM"}
    ]},
    {"smiles": "CCCCN(CC)c1cc(C)nc2c(-c3ccc(Cl)cc3Cl)c(C)nn12", "note": "[Compound 22, N-butyl-3-(2,4-dichlorophenyl)-N-ethyl-2,5-dimethylpyrazolo[1,5-a]pyrimidin-7-amine]", "values": [
      {"measurement": "Ki", "setting": "[1]; 23 °C", "value": "0.46 ± 0.06", "unit": "nM"},
      {"measurement": "Ki", "setting": "CRF1 receptor [2]", "value": "0.9 ± 0.1", "unit": "nM"}
    ]},
    {"smiles": "CCN(CCCC[18F])c1cc(C)nc2c(-c3ccc(Cl)cc3Cl)c(C)nn12", "note": "[[^18F]29, 3-(2,4-dichlorophenyl)-N-ethyl-N-(4-[^18F]fluorobutyl)-2,5-dimethylpyrazolo[1,5-a]pyrimidin-7-amine]", "values": [
      {"measurement": "fold stronger binding affinity relative to [18F]28", "setting": "[1]", "value": "~ 2 fold"},
      {"measurement": "brain uptake and washout compared with the other radiotracers", "setting": "CRF1 receptor [3]; microPET TACs", "value": "the overall amount of uptake was less"},
      {"measurement": "radioactivity uptake in the skull and sphenoid region / defluorination", "setting": "CRF1 receptor [3]; microPET TACs", "value": "less than that of [^18F]28 and [^18F]28-d8"}
    ]},
    {"smiles": "CCN(CCOCCF)c1cc(C)nc2c(-c3ccc(Cl)cc3Cl)c(C)nn12", "note": "[Compound 27, 3-(2,4-dichlorophenyl)-N-ethyl-N-(2-(2-fluoroethoxy)ethyl)-2,5-dimethylpyrazolo[1,5-a]pyrimidin-7-amine]", "values": [
      {"measurement": "Ki", "setting": "[1]; 23 °C", "value": "1.17 ± 0.07", "unit": "nM"},
      {"measurement": "fold loss of affinity relative to 29", "setting": "[1]; ratio of Ki values, Table 1", "value": "~ 2.5 fold"}
    ]},
    {"smiles": "Cc1cc(N(C)CCOCC[18F])n2nc(C)c(-c3ccc(Cl)cc3Cl)c2n1", "note": "[[^18F]26, 3-(2,4-dichlorophenyl)-N-(2-(2-[^18F]fluoroethoxy)ethyl)-N,2,5-trimethylpyrazolo[1,5-a]pyrimidin-7-amine]", "values": [
      {"measurement": "brain uptake and washout compared with the other radiotracers", "setting": "CRF1 receptor [3]; microPET TACs", "value": "entered the brain more rapidly and washed out more rapidly"},
      {"measurement": "radioactivity uptake in the skull and sphenoid region / defluorination", "setting": "CRF1 receptor [3]; microPET TACs", "value": "rapid uptake and then a steady washout"}
    ]},
    {"smiles": "Cc1cc(N(C)CCCCF)n2nc(C)c(-c3ccc(Cl)cc3Cl)c2n1", "note": "[Compound 28, 3-(2,4-dichlorophenyl)-N-(4-fluorobutyl)-N,2,5-trimethylpyrazolo[1,5-a]pyrimidin-7-amine]", "values": [
      {"measurement": "Ki", "setting": "[1]; 23 °C", "value": "1.07 ± 0.21", "unit": "nM"},
      {"measurement": "fold loss of affinity relative to 29", "setting": "[1]; ratio of Ki values, Table 1", "value": "~ 2.3 fold"}
    ]},
    {"smiles": "Cc1cc(N(CCF)CCCCF)n2nc(C)c(-c3ccc(Cl)cc3Cl)c2n1", "note": "[Compound 30, 3-(2,4-dichlorophenyl)-N-(4-fluorobutyl)-N-(2-fluoroethyl)-2,5-dimethylpyrazolo[1,5-a]pyrimidin-7-amine]", "values": [
      {"measurement": "Ki", "setting": "[1]; 23 °C", "value": "0.59 ± 0.04", "unit": "nM"}
    ]},
    {"smiles": "CCN(CCCCF)c1cc(C)nc2c(-c3ccc(Cl)cc3Cl)c(C)nn12", "note": "[Compound 29, 3-(2,4-dichlorophenyl)-N-ethyl-N-(4-fluorobutyl)-2,5-dimethylpyrazolo[1,5-a]pyrimidin-7-amine]", "values": [
      {"measurement": "Ki", "setting": "[1]; 23 °C", "value": "0.47 ± 0.1", "unit": "nM"}
    ]},
    {"smiles": "Cc1cc(N(C)CCOCCF)n2nc(C)c(-c3ccc(Cl)cc3Cl)c2n1", "note": "[Compound 26, 3-(2,4-dichlorophenyl)-N-(2-(2-fluoroethoxy)ethyl)-N,2,5-trimethylpyrazolo[1,5-a]pyrimidin-7-amine]", "values": [
      {"measurement": "decrease in affinity relative to compounds 27, 28, 29 and 30", "setting": "[1]; 23 °C", "value": "≥ 10", "unit": "fold"},
      {"measurement": "Ki", "setting": "[1]; 23 °C", "value": "12.4 ± 1.06", "unit": "nM"},
      {"measurement": "fold loss of affinity relative to 29", "setting": "[1]; ratio of Ki values, Table 1", "value": "~ 26 fold"},
      {"measurement": "fold loss of affinity upon changing 28 to 26", "setting": "[1]; ratio of Ki values, Table 1", "value": "~12", "unit": "fold"},
      {"measurement": "fold lower binding affinity than 27 or 28", "setting": "[1]; ratio of Ki values, Table 1", "value": "10 – 12 fold"}
    ]},
    {"smiles": "[2H]C([2H])([18F])C([2H])([2H])C([2H])([2H])C([2H])([2H])N(C)c1cc(C)nc2c(-c3ccc(Cl)cc3Cl)c(C)nn12", "note": "[[^18F]28-d8, 3-(2,4-dichlorophenyl)-N-(4-[^18F]fluorobutyl-1,1,2,2,3,3,4,4-d8)-N,2,5-trimethylpyrazolo[1,5-a]pyrimidin-7-amine]", "values": [
      {"measurement": "brain uptake and washout compared with the other radiotracers", "setting": "CRF1 receptor [3]; microPET TACs", "value": "very similar to that of [^18F]28"},
      {"measurement": "radioactivity uptake in the skull and sphenoid region / defluorination", "setting": "CRF1 receptor [3]; microPET TACs", "value": "reduced somewhat relative to [^18F]28 but defluorination was not completely prevented"}
    ]},
    {"smiles": "CCN(CCOCC[18F])c1cc(C)nc2c(-c3ccc(Cl)cc3Cl)c(C)nn12", "note": "[[^18F]27, 3-(2,4-dichlorophenyl)-N-ethyl-N-(2-(2-[^18F]fluoroethoxy)ethyl)-2,5-dimethylpyrazolo[1,5-a]pyrimidin-7-amine]", "values": [
      {"measurement": "radioactivity uptake in the skull and sphenoid region / defluorination", "setting": "CRF1 receptor [3]; microPET TACs", "value": "rapid uptake and then a steady washout"},
      {"measurement": "specific binding in brain (high vs low CRF1 receptor density regions)", "setting": "CRF1 receptor [3]; microPET TACs", "value": "little or no specific binding"},
      {"measurement": "time of peak brain uptake", "setting": "CRF1 receptor [3]; microPET TACs", "value": "5 to 15", "unit": "min"}
    ]},
    {"smiles": "Cc1cc(N(C)CCCC[18F])n2nc(C)c(-c3ccc(Cl)cc3Cl)c2n1", "note": "[[^18F]28, 3-(2,4-dichlorophenyl)-N-(4-[^18F]fluorobutyl)-N,2,5-trimethylpyrazolo[1,5-a]pyrimidin-7-amine]", "values": [
      {"measurement": "brain penetrance", "setting": "CRF1 receptor [3]; microPET", "value": "brain penetrance was achieved"},
      {"measurement": "radioactivity uptake in the skull and sphenoid region / defluorination", "setting": "CRF1 receptor [3]; microPET TACs", "value": "high radioactivity uptake in the skull, and sphenoid bone and/or sphenoid sinus, suggests defluorination"},
      {"measurement": "specific binding in brain (high vs low CRF1 receptor density regions)", "setting": "CRF1 receptor [3]; microPET TACs", "value": "little or no specific binding"},
      {"measurement": "liver uptake (SUV)", "setting": "Rat microPET imaging; at 3 min, tail vein injection", "value": 5.4, "unit": "SUV"},
      {"measurement": "brain uptake (SUV)", "setting": "Rat microPET imaging; at 5 min, tail vein injection", "value": 2, "unit": "SUV"},
      {"measurement": "brain penetrance", "setting": "Rat microPET imaging; microPET", "value": "brain penetrance was achieved"},
      {"measurement": "stability to defluorination (bone visualization)", "setting": "Rat microPET imaging; microPET", "value": "stable to defluorination"}
    ]}
  ]
}
